{"data": "Assay results collected from several papers", "ALK L1196M": "ALK tyrosine kinase receptor (ALK, Homo sapiens, UniProt Q9UM73, L1196M)", "ALK": "ALK tyrosine kinase receptor (ALK, Homo sapiens, UniProt Q9UM73)", "ALK C1156Y": "ALK tyrosine kinase receptor (ALK, Homo sapiens, UniProt Q9UM73, C1156Y)", "note": "Lines come from different studies, so protocols differ."}
{"Structure (SMILES)": "F[C@@H]1CCN(c2nccc(-c3cnn4ncccc34)n2)C1", "target": "ALK L1196M", "test": "binding", "setting": "1 µM", "quantity": "remaining binding", "value": "100%"}
{"Structure (SMILES)": "CC(C)c1ccc(NC(=O)c2cccs2)c(-c2nc3ccccc3[nH]c2=O)c1", "target": "ALK", "test": "enzyme activity, inhibitor", "setting": "1 µM", "quantity": "activity vs control", "value": "92%"}
{"Structure (SMILES)": "CCCOc1ccc([C@@H]2[C@@H](C(=O)O)[C@H](c3ccc4c(c3)OCO4)CN2CC(=O)Nc2c(CC)cccc2CC)cc1", "target": "ALK L1196M", "test": "cell-free assay, competition with immobilised ligand", "setting": "1 µM", "quantity": "remaining binding", "value": "78%"}
{"Structure (SMILES)": "COc1cc2nccc(Oc3ccc(NC(=O)c4c5n(n(-c6ccc(F)cc6)c4=O)CCCC5)cc3)c2cc1OC", "target": "ALK", "test": "enzyme activity, inhibitor", "setting": "0.1 µM", "quantity": "inhibition", "value": "-23%"}
{"Structure (SMILES)": "COc1ccc2c(c1)O[C@@H](c1ccc(OC)c(OC)c1)C[C@H]2NC(=O)C1(c2ccc3c(c2)OC(F)(F)O3)CC1", "target": "ALK", "test": "cell-free assay, competition with immobilised ligand", "setting": "1 µM", "quantity": "remaining binding", "value": "100%"}
{"Structure (SMILES)": "C[C@@H]1CCN(c2nccc(-c3cnn4ncccc34)n2)C1", "target": "ALK", "test": "binding", "setting": "1 µM", "quantity": "remaining binding", "value": "81%"}
{"Structure (SMILES)": "Oc1ccc(-c2nc(-c3ccncc3)c(-c3ccc(F)cc3)[nH]2)cc1", "target": "ALK", "test": "cell-free assay", "setting": "0.5 µM", "quantity": "remaining signal", "value": "104%"}
{"Structure (SMILES)": "COc1cc(-c2cn(C3CCc4c(F)cccc4N(CC(F)(F)F)C3=O)nn2)ccc1-n1cnc(C)c1 (centres unmarked)", "target": "ALK L1196M", "test": "cell-free assay, competition with immobilised ligand", "setting": "1 µM", "quantity": "remaining binding", "value": "100%"}
{"Structure (SMILES)": "CC(C)(O)[C@H]1CC[C@H](Nc2ccc3ncc(-c4cccc(C(F)(F)F)c4)n3n2)CC1", "target": "ALK", "test": "enzyme activity, inhibitor", "setting": "1 µM", "quantity": "remaining activity", "value": "57%"}
{"Structure (SMILES)": "O=C1NC(=O)c2cc(Nc3ccc(F)cc3)c(Nc3ccc(F)cc3)cc21", "target": "ALK", "test": "cell-free assay", "setting": "0.5 µM", "quantity": "remaining signal", "value": "92.6%"}
{"Structure (SMILES)": "CNCc1ccccc1-c1csc([C@H](C)Nc2nc(C)nc3cc(OC)c(OC)cc23)c1", "target": "ALK C1156Y", "test": "cell-free assay, competition with immobilised ligand", "setting": "1 µM", "quantity": "remaining binding", "value": "100%"}
{"Structure (SMILES)": "CN(CCCC(F)(F)F)c1nccc(-c2cnn3ncccc23)n1", "target": "ALK C1156Y", "test": "binding", "setting": "1 µM", "quantity": "remaining binding", "value": "100%"}
{"Structure (SMILES)": "CNC(=O)Nc1ccc2c(c1)[C@@]1(CC2)OC(=O)N(CC(=O)N(Cc2ccc(F)cc2)[C@@H](C)C(F)(F)F)C1=O", "target": "ALK", "test": "cell-free assay, competition with immobilised ligand", "setting": "1 µM", "quantity": "remaining binding", "value": "77%"}
{"Structure (SMILES)": "CN(c1nccc(-c2cnn3ncccc23)n1)C1CC1", "target": "ALK", "test": "binding", "setting": "1 µM", "quantity": "remaining binding", "value": "100%"}
{"Structure (SMILES)": "Cc1ccc(C(=O)Nc2ccc(CN3CCN(C)CC3)c(C(F)(F)F)c2)cc1C#Cc1cnc2cccnn12", "target": "ALK", "test": "cell-free assay", "setting": "23.5 nM", "quantity": "remaining signal", "value": "81%"}
{"Structure (SMILES)": "Nc1ncnc2occ(-c3ccc(NC(=O)Nc4cc(C(F)(F)F)ccc4F)cc3)c12", "target": "ALK L1196M", "test": "cell-free assay", "setting": "20 µM", "quantity": "remaining signal", "value": "1.8%"}
{"Structure (SMILES)": "CNC(=O)c1cc(Oc2ccc(NC(=O)Nc3ccc(Cl)c(C(F)(F)F)c3)cc2)ccn1", "target": "ALK", "test": "enzyme activity, inhibitor", "setting": "0.3 µM", "quantity": "inhibition", "value": "-16%"}
{"Structure (SMILES)": "O=C(NCCCC1CCCCC1)c1ccc(CNC(=O)c2cnn(-c3ccccc3)c2C(F)(F)F)cc1", "target": "ALK L1196M", "test": "cell-free assay, competition with immobilised ligand", "setting": "0.1 µM", "quantity": "remaining binding", "value": "100%"}
{"Structure (SMILES)": "CN(C)c1ncc(F)c(-c2cnn3ncccc23)n1", "target": "ALK", "test": "binding", "setting": "1 µM", "quantity": "remaining binding", "value": "90%"}
{"Structure (SMILES)": "Cc1[nH]c(/C=C2\\C(=O)Nc3ccc(F)cc32)c(C)c1C(=O)N[C@H]1CCN(C(=O)N(C)C)C1", "target": "ALK", "test": "enzyme activity, inhibitor", "setting": "0.1 µM", "quantity": "remaining activity", "value": "109%"}
{"Structure (SMILES)": "CCN(CC)c1ccc(C2=NNC(=O)CC2C)cc1[N+](=O)[O-] (centres unmarked)", "target": "ALK", "test": "enzyme activity, inhibitor", "setting": "10 µM", "quantity": "remaining activity", "value": "110%"}
{"Structure (SMILES)": "c1cnn2ncc(-c3ccnc(N4CCC45COC5)n3)c2c1", "target": "ALK", "test": "binding", "setting": "1 µM", "quantity": "remaining binding", "value": "78%"}
{"Structure (SMILES)": "CS(=O)(=O)Nc1cccc(-c2csc(NC(=O)CSc3nc4nccnc4c(=O)n3CCc3ccccc3)n2)c1", "target": "ALK", "test": "enzyme activity, inhibitor", "setting": "10 µM", "quantity": "inhibition", "value": "9%"}
{"Structure (SMILES)": "O=C(NCc1ncc(C(F)(F)F)cc1Cl)c1ccc2c(c1)C1(CCS(=O)(=O)CC1)[C@@H](C1CC1)N2S(=O)(=O)c1ccc(F)cc1", "target": "ALK C1156Y", "test": "cell-free assay, competition with immobilised ligand", "setting": "1 µM", "quantity": "remaining binding", "value": "100%"}
{"Structure (SMILES)": "CC/C(=N\\NC(=O)NCc1cccc(O)c1)c1ccc(O)c(C)c1O", "target": "ALK tyrosine kinase receptor (ALK, Homo sapiens, UniProt Q9UM73, F1174L)", "test": "enzyme activity, inhibitor", "setting": "0.1 µM", "quantity": "inhibition", "value": "-0.9%"}
{"Structure (SMILES)": "Cc1ccc(C(=O)NCc2ccsc2)cc1C#Cc1cn(C(C)C)c2ncnc(N)c12", "target": "ALK", "test": "enzyme activity, inhibitor", "setting": "1 µM", "quantity": "activity vs control", "value": "103%"}
{"Structure (SMILES)": "Cc1ccc(Nc2nccc(N(C)c3ccc4c(C)n(C)nc4c3)n2)cc1S(N)(=O)=O", "target": "ALK", "test": "enzyme activity, inhibitor", "setting": "0.3 µM", "quantity": "inhibition", "value": "1%"}
{"Structure (SMILES)": "O=C1Nc2ccc(Cl)cc2C1=Cc1cc(Cl)c(O)c(Cl)c1", "target": "ALK", "test": "cell-free assay", "setting": "0.5 µM", "quantity": "remaining signal", "value": "65.8%"}
{"Structure (SMILES)": "Cc1nc(N2CC[C@@H](O)C2)ncc1-c1cc(C(F)(F)F)cc2[nH]ncc12", "target": "ALK", "test": "cell-free assay, competition with immobilised ligand", "setting": "1 µM", "quantity": "remaining binding", "value": "81%"}
{"Structure (SMILES)": "Cc1cc(NC(=O)c2cccc3cc(-c4cccc5[nH]nc(N)c45)ccc23)ccc1F", "target": "ALK", "test": "enzyme activity, inhibitor", "setting": "0.1 µM", "quantity": "activity vs control", "value": "140%"}
{"Structure (SMILES)": "CCN(CC)CCNC(=O)c1c(C)[nH]c(/C=C2\\C(=O)Nc3ccc(F)cc32)c1C", "target": "ALK", "test": "enzyme activity, inhibitor", "setting": "0.1 µM", "quantity": "remaining activity", "value": "73%"}
{"Structure (SMILES)": "CN1CC(Oc2cnc(C#N)cc2-c2ccn3nc(NC(=O)C4CC4)cc3c2)C1", "target": "ALK", "test": "enzyme activity, inhibitor", "setting": "1 µM", "quantity": "inhibition", "value": "0%"}
{"Structure (SMILES)": "N[C@H]1CCN(c2nccc(-c3cnn4ncccc34)n2)C1", "target": "ALK", "test": "binding", "setting": "1 µM", "quantity": "remaining binding", "value": "85%"}
{"Structure (SMILES)": "CNCc1ccc(-c2cc(-c3nc(-c4ccc(S(=O)(=O)C(C)C)cc4)cnc3N)on2)cc1", "target": "ALK", "test": "enzyme activity, inhibitor", "setting": "2 µM", "quantity": "inhibition", "value": "4%"}
{"Structure (SMILES)": "COc1cc(Cl)c(C(=O)N[C@@H](CN[C@H]2CC[C@@H](N)CC2)Cc2ccc(C#N)cc2)cc1-c1ccc(CN[C@H](C)c2ccc(C)cc2)o1", "target": "ALK", "test": "enzyme activity, inhibitor", "setting": "1 µM", "quantity": "remaining activity", "value": "96%"}
{"Structure (SMILES)": "O=C(Nc1cnn(-c2csc(C(=O)NC3COC3)c2)c1)Nc1ccccc1Cl", "target": "ALK", "test": "enzyme activity, inhibitor", "setting": "5 µM", "quantity": "remaining activity", "value": "101%"}
{"Structure (SMILES)": "COc1cc2c(N3CCN(C(=O)Nc4ccc(OC(C)C)cc4)CC3)ncnc2cc1OCCCN1CCCCC1", "target": "ALK", "test": "cell-free assay", "setting": "0.5 µM", "quantity": "remaining signal", "value": "103%"}
{"Structure (SMILES)": "COc1cc2ncnc(Nc3ccc(Oc4ccccc4)c(C)c3C)c2cc1OC", "target": "ALK", "test": "enzyme activity, inhibitor", "setting": "1 µM", "quantity": "inhibition", "value": "-3%"}
